# Shown are actives, neighbours in structure and some others; about 1.8% of the full set was active somewhere.
# STAT1 blocker – STAT1 signaling inhibitors, primary screen, cell-based, HTS, luciferase reporter. NIH 3T3 STAT1-luciferase reporter, IFN-gamma, luminescence. inhibition, % at 5.5 µM. 200,000 compounds, 0.35% hits. AID 920, 2007;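 active means inhibition above a set limit, the mean inhibition across all tested compounds plus 3 SD, cut at about 34% in these data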;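 further: 0% = IFN-gamma with DMSO and 100% = IFN-gamma with 300 µM nifuroxazide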
# STAT3 act – IL-6 driven STAT3 reporter potentiators, primary screen, U3A cells, luciferase, luminescence, MLSCN library; IL-6 STAT3-luciferase reporter; 100% = signal with IL-6 EC80 alone; 190,000 compounds, 0.91% hits; AID 871, 2007; activation (% of control), % at 5.6 µM;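 active means activation above the screen-wide mean of compound activation plus 3 SD, cut at about 130% in these data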;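 further: 0% = background luminescence of wells with medium and substrate only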
#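 Material: human U3A cells carrying STAT3-luciferase construct. Measured by: reporter luminescence signal. Timing: compound 1 h, then IL-6 6 h at 37 °C.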
# PPC-1+TRAIL kill – compounds killing PPC-1 cancer cells with TRAIL present, primary screen, TRAIL potentiator project, ATPLite luminescence, uHTS; AID 1443, 2008; 220,000 compounds, 0.41% hits; PPC-1 cells + TRAIL, ATPLite viability luminescence; cell killing (% activity), % at 4 µM or 5 µM;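 active means cell killing above 50% in the first pass at 4 µM, then a duplicate retest at 5 µM averaging 50% or more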;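 further: plate controls were cells with TRAIL plus DMSO for no effect and medium-only wells lacking cells for full effect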
# C8 TRAIL sens – viability loss with TRAIL in NB7+C8 cells, primary screen, TRAIL sensitizer project, cell-based, ATPlite luminescence. inhibition (viability loss, TRAIL sensitization), % at 10 µM. 360,000 compounds, 1% hits;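 active means compounds causing at least 50% loss of cell viability in the single-dose screen, relative to plate controls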
# STAT3 inh-1 – IL-6 driven STAT3 reporter inhibitors, primary screen, U3A cells, luciferase, luminescence, MLSCN library. IL-6 STAT3-luciferase reporter; host cell line lacks STAT1. AID 862, 2007. inhibition, % at 5.5 µM. 190,000 compounds, 0.89% hits;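 active means inhibition above the mean inhibition across all screened compounds plus 3 SD, cut at about 44% in these data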;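 further: 0% = DMSO only wells and 100% = 100 µM nifuroxazide control wells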
# STAT3 inh-2 – STAT3 reporter inhibitors, retest of hits, confirmation, U3A cells, luciferase, luminescence; IL-6 STAT3 luciferase reporter; cell line lacks STAT1; 1,200 compounds, 45% hits; inhibition, % at 5.7 µM; shares compounds with STAT3 inh-1; AID 1265, 2008;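 active means inhibition above the hit cutoff computed for the primary STAT3 screen, cut at about 44% in these data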;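 further: 0% = IL-6 plus DMSO and 100% = IL-6 plus nifuroxazide control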
# NFkB inh STAT3ct – NF-kB reporter inhibitors in human cells, confirmation, counter-screen for STAT3 inhibitor project, cell-based, HEK293T, luciferase, TNF-alpha stimulus. inhibition, % at 5.7 µM. shares compounds with STAT3 inh-1. 1,200 compounds, 36% hits. TNF-alpha induced;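 active means inhibition above the mean of solvent-only control wells plus 3 SD, cutoff set per campaign, cut at about 13% in these data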;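 further: 0% = TNF-alpha with DMSO and 100% = TNF-alpha with MG high control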
# STAT1 inh STAT3c – STAT1 reporter inhibitors, IFN-gamma induced, confirmation, counter-screen for STAT3 inhibitor project, cell-based, NIH 3T3, luciferase luminescence. NIH 3T3 STAT1-luciferase reporter. 1,200 compounds, 27% hits. shares compounds with STAT3 inh-1. inhibition, % at 5.7 µM. AID 1317, 2008;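 active means inhibition above the mean plus 3 SD of solvent-only control wells, limit set per screening run, cut at about 16% in these data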;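 further: 0% = DMSO with IFN-gamma and 100% = nifuroxazide control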
# * marks the source's active call; other numbers are inactive results; / = no result shown; ! = not confirmed by another sample.
SMILES,STAT1 blocker,STAT3 act,PPC-1+TRAIL kill,C8 TRAIL sens,STAT3 inh-1,others
CC(C)(C)c1ccc(-c2noc(CCC(=O)Nc3cccnc3)n2)cc1,/,/,/,50*,/,
COc1ccc(NC(=O)c2ccc(C)cc2)cc1,/,/,/,68*,/,
O=C(NCC(F)(F)F)C1C(=O)Nc2ccccc2C(=O)N1C1CCCC1 (stereo not given),/,/,/,-6,/,
OC[C@@H]1CN(Cc2ccc3c(c2)OCO3)C[C@H](n2cnc3c(NC4CCCC4)ncnc32)O1,/,/,/,8,/,
Cc1cc(C(=O)NC2CCCc3c2cnn3-c2cccc(C)c2C)n(C)n1 (stereo not given),/,/,/,30,/,
COCC1CCN(C(=O)c2cc(COc3ccc(-n4cncn4)cc3)on2)CC1,/,/,/,-16,/,
COCCNc1nc2cc(-c3ccc(F)cc3)sc2c(=O)n1C,/,/,/,-9,/,
CCOC(=O)C1=NN(c2ccc(OC)cc2)C(c2ccccc2)CC1=O (stereo not given),4,119,22,1,-22,
Cc1ccc(S(=O)(=O)NNc2c3ccccc3nc3ccc(Cl)cc23)cc1,/,/,/,5,/,
O=C(O)c1cccc(-c2nnn(Cc3ccccc3Cl)n2)c1,44*,44,-3,4,70*,STAT3 inh-2=61*;NFkB inh STAT3ct=37*;STAT1 inh STAT3c=40*
O=C(Nc1ccc(N2CCN(C(=O)c3ccc(Cl)cc3)CC2)cc1)c1cc2ccccc2o1,10,43,3,22,70*,STAT3 inh-2=65*;NFkB inh STAT3ct=19*;STAT1 inh STAT3c=7
O=C(CSc1nnc(-c2ccc(Br)cc2)o1)Nc1cccc2ccccc12,-4,100,2,-5,4,
COc1ccccc1C(=O)NC(=Nc1nc2ccccc2o1)NC(=O)c1ccccc1OC,-1,136*,3,71*!,-41,
CCOC(=O)Cc1csc(SCC(=O)c2c(N)n(CC(C)C)c(=O)n(C)c2=O)n1,15,51,5,24,64*,STAT3 inh-2=52*;NFkB inh STAT3ct=13;STAT1 inh STAT3c=15
Cn1cc(C(=O)c2ccc(Cl)cc2)cc1-c1nc2ccccc2n1C,16,66,-6,14,46*,STAT3 inh-2=32;NFkB inh STAT3ct=-3;STAT1 inh STAT3c=6
Cc1ccc(C2=NN(C(=O)CCl)C(c3cccs3)C2)o1 (stereo not given),11,95,-7,95*,0,
CCc1ccc(N2C(=O)Nc3ccccc3C2(O)C(=O)N2CCN(c3ccccn3)CC2)cc1 (stereo not given),-16,102,0,10,5,
O=c1c2ccccc2oc2ccc(C#CC3(O)CCCCC3)cc12,/,/,/,87*,/,
O=C(Cn1ncc(Cl)c(Cl)c1=O)NCC1CCCCC1,11,92,1,95*,10,
Cc1c(C(=O)NCc2ccc3c(c2)OCCO3)sc(=O)n1Cc1ccccc1F,/,/,/,4,/,
Cc1oc(-c2ccccc2)cc1C(=O)Nc1ccccc1,0,93,5,-9,5,
O=C(NCCCN1CCOCC1)c1ccc(Br)cc1,-6,56,11,-1,53*,STAT3 inh-2=5;NFkB inh STAT3ct=-8;STAT1 inh STAT3c=-13
CC(C)[C@H](NC(=O)OCc1ccccc1)C(=O)OCC(=O)N1CCCCC1,/,/,/,-24,/,
Cc1ccsc1CN(C)CC(=O)Nc1ccccc1C(=O)NC1CC1,/,/,/,-12,/,
CS(=O)(=O)N1CCc2cc(-c3csc(NC(=O)Cc4cccs4)n3)ccc21,4,36,16,27,82*,STAT3 inh-2=72*;NFkB inh STAT3ct=19*;STAT1 inh STAT3c=8
SMILES,STAT1 blocker,STAT3 act,PPC-1+TRAIL kill,C8 TRAIL sens,STAT3 inh-1,others
CC(C)(OC(=O)c1ccc(C#N)cc1)c1cc2ccccc2c(=O)o1,/,/,/,3,/,
Cc1ccc(-c2nc3cc(NC(=O)C(C)C)ccc3o2)cc1C,-106,50,22,37,61*,STAT3 inh-2=14;NFkB inh STAT3ct=-32;STAT1 inh STAT3c=-203
O=C(C1CC1)N1CCC(c2nc(-c3ccc(S(=O)(=O)NCC4CCCO4)cc3)no2)CC1 (stereo not given),23,58,15,7,51*,STAT3 inh-2=56*;NFkB inh STAT3ct=15*;STAT1 inh STAT3c=15
O=C(Nc1cccc(O)c1)C(=O)Nc1ccccn1,-23,42,42,71*,71*,STAT3 inh-2=51*;NFkB inh STAT3ct=-9;STAT1 inh STAT3c=-12
CSc1ncnc2c1ncn2CCCNCCCc1ccccc1,/,/,/,-8,/,
Cn1c(COc2ccccc2)nnc1SCCSc1nnc(COc2ccccc2)n1C,16,103,9,11,4,
Cc1c(C(=O)Nc2ccccc2)csc1-c1ccccc1,-37,54,42,67*,55*,STAT3 inh-2=33;NFkB inh STAT3ct=-22;STAT1 inh STAT3c=-111
Cc1cc2ncc(-c3ccc(Cl)cc3)cn2n1,-37,83,24,36,21,
CCN(CC)c1ccc(C(=O)NNC(=O)C2CCN(c3ncnc4sc(C)c(C)c34)CC2)cc1,/,/,/,15,/,
COc1cc(NC(=O)C2CSC3(C)CCC(=O)N23)c(OC)cc1Cl (stereo not given),/,/,/,-10,/,
O=C(COc1ccccc1)N[C@@H]1c2ccccc2CC[C@H]1OCc1ccccc1,/,/,/,8,/,
Cc1ccc(S(=O)(=O)N(C)CCCC(=O)Nc2ccncc2)cc1,20,63,25,17,50*,STAT3 inh-2=38;NFkB inh STAT3ct=3;STAT1 inh STAT3c=13
O=C(O)c1cccc(-c2nnn(Cc3ccccc3)n2)c1,-15,92,7,1,10,
NC(=O)c1ccc(NC(=S)NCc2ccco2)cc1,-1,106,-3,2,-5,
Nc1ccccc1-c1nc2ccccc2s1,-47,132,-10,-24,-35,
CC(C)CN1C(=O)c2ccc(C(=O)Nc3ccncc3)cc2C1=O,14,63,18,5,49*,STAT3 inh-2=57*;NFkB inh STAT3ct=6;STAT1 inh STAT3c=8
O=S(=O)(Nc1ccc(N=Nc2ccc(O)c3ccccc23)cc1)c1ccccc1,6,101,18,-3,-4,
Cc1cc(C(=O)CSc2nnc(-c3cccc(F)c3)n2N)c(C)n1Cc1ccc2c(c1)OCO2,14,65,29,19,47*,STAT3 inh-2=39;NFkB inh STAT3ct=13;STAT1 inh STAT3c=10
Cn1c(C(=O)N2CCN(c3ccc(Cl)cc3)CC2)cc2c(=O)[nH]c3ccccc3c21,13,100,-19,14,5,
O=C(Cn1c(O)c(/C=C2\C=Nc3ccccc32)sc1=O)N1CCOCC1,-6,134*,15,1,-36,
Cc1ccc2[nH]c3c(NCc4ccco4)ncnc3c2c1,19,54,1,10,60*,STAT3 inh-2=45*;NFkB inh STAT3ct=-4;STAT1 inh STAT3c=11
O=S(=O)(Nc1ccc2cn[nH]c2c1)c1ccc(Cl)cc1,/,/,/,-1,/,
COc1ccc(S(=O)(=O)N2CCC(C(=O)NCCC(=O)Nc3cccc(Cl)c3)CC2)cc1,/,/,/,-8,/,
